Sampled rows, rich in hits. Any-hit rate of the full collection: about 2.4%.
Dynein transport – inhibitors of GR-EGFP nuclear translocation, primary screen, dynein cargo transport inhibitor project, imaging, high-content, 3617.4 mouse cells; test concentration mostly 20 µM; stimulated with dexamethasone, 1 µM; hits give low values; z-score, hits read low; 220,000 compounds, 0.47% hits; AID 1381, 2008;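 active = plate z-score of nuclear minus cytoplasmic receptor signal below a set negative limit, without overly bright fluorescence or cell loss, cut at about -3.5 in these data, passing the limit was not always enough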;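 also: z-score of nuclear minus cytoplasmic ring GR-EGFP intensity difference per well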
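Medium: Induction medium lacking tetracycline, stripped serum | Probe or stimulus: 1.0 µM final dexamethasone stimulus | Schedule: 48 h induction, then 1 h compound, then 30 min agonist, 37 °C | Signal: Automated 10x imaging of fixed Hoechst-stained cells | Evaluation: Per-cell GR-EGFP intensity, nucleus versus surrounding cytoplasmic ring, well-averaged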
Autophagy HCS – autophagy modulators in MEF cells, primary screen, imaging, high-content, MEF GFP-LC3 | MEF GFP-LC3 puncta imaging; test concentration mostly 10 µM | calls only at 10 µM (by protocol) | 190,000 compounds, 0.98% hits | AID 463193, 2010;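 active = percentage of spot-positive cells more than 3 SD above its plate mean, without a fluorescence outlier flag or 80% toxicity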
Mdm2 ligase inh – MDM2-luciferase reporter signal enhancers, primary screen, MDM2 E3 ligase inhibitor project, cell-based, luminescence, 1536-well; E3 ubiquitin-protein ligase Mdm2 (Homo sapiens), Q00987; cell-based MDM2 ubiquitination luciferase reporter, 2 h; 0 = plate control, 100 = twice control, blank-subtracted; signal enhancement, % at 5 µM; 210,000 compounds, 0.11% hits;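 active = signal enhancement of 30% or more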;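 also: luminescence tracks abundance of the self-degrading MDM2-luciferase fusion protein; higher signal means inhibition of MDM2 E3 ligase activity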
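Assay system: mammalian cells stably expressing self-ubiquitinating, self-degrading MDM2 E3–luciferase fusion. Quantity: 2000 cells in each well. Medium: DMEM culture medium. Compound dosing: single-point 5 µM. Timing: cell settling 4 h, compound treatment 2 h, both 37 °C. Technique: luciferase luminescence. Read-out basis: percent signal gain over controls, blank-subtracted. Benchmarks: plate controls and plate blanks.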
zVAD death inh – inhibitors of zVAD-triggered necroptosis, primary screen, L929 cells; L929 zVAD necroptosis rescue, ATP luminescence, 24 h; with zVAD 60 µM; viability rescue, % at 10 µM; 220,000 compounds, 0.38% hits;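 active = activation, scaled between plate controls, above about 75%, limit read from the data; inactive = activation under that limit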
TNF death inh – inhibitors of TNF-alpha triggered necroptosis, primary screen, cell-based, Jurkat FADD-/-, single concentration. activation (protection from cell death), % at 10 µM. Jurkat FADD-/- TNF necroptosis rescue, ATP luminescence, 24 h; 0 = TNF only, 100 = no-TNF cells. 220,000 compounds, 0.068% hits;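 active = activation, meaning protection from cell death, of at least 50% relative to plate controls; inactive = activation below 50%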;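 also: necroptosis triggered by 40 ng/mL TNF-alpha added together with compound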
Hck Nef HTS – inhibitors of Nef-activated human Hck kinase, primary screen, biochemical, Z-Lyte FRET, 384-well, Hck-YEEI | Tyrosine-protein kinase HCK (Homo sapiens), P08631 | Recombinant Hck-YEEI plus Nef, Z-Lyte FRET kinase assay | inhibition, % at 20 µM | 220,000 compounds, 0.68% hits;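 active = Hck-Nef kinase inhibition above about 50%, limit read from the data; inactive = inhibition below that limit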
Target sequence (P08631 whole entry, looked up): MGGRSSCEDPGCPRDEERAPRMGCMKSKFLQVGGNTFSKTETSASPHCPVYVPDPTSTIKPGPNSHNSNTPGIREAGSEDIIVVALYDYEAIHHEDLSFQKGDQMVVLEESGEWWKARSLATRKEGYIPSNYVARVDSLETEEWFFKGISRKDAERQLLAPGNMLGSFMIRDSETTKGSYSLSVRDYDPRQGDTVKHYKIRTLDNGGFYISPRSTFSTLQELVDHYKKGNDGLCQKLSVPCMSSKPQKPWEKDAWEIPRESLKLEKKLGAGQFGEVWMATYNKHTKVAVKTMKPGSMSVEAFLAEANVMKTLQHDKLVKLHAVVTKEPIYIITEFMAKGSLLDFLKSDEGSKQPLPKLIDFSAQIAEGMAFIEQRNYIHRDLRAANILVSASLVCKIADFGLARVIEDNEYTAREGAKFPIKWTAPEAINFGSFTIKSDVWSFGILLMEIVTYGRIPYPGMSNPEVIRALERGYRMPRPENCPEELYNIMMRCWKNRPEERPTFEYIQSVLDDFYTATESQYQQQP
Of the large screens only hits and unclear results are named; the others gave an inactive call; ! = not active in a repeat.

CCOc1ccc(N2C(=O)CC(NCc3ccc(F)cc3)C2=O)cc1 (configuration not stated)	Autophagy HCS active
COc1ccc(CNC(=O)CNC(=O)c2c(C)nn(C)c2Cl)cc1	none
Cc1ccc(CN2CCN(CC(=O)NCCCN3CCN(c4ccc(F)cc4)CC3)C2=O)cc1	none
COc1ccccc1N=c1oc2cc(O)ccc2cc1C(=O)NCC1CCCO1 (configuration not stated)	Hck Nef HTS 72
C=CCn1c(Sc2nncn2C)nc2c1c(=O)[nH]c(=O)n2C	none
c1ccc2c(c1)[nH]c1c(N3CCC4(CC3)OCCO4)ncnc12	none
CSc1ccc(/C=c2\s/c(=C\C(=O)C(C)(C)C)n(CC(=O)NCCC3=CCCCC3)c2=O)cc1	Autophagy HCS active
Cc1c2cc(O)c(=O)cc-2oc2cc(O)c(O)cc12	Dynein transport -5.34!
Cc1c(C)[n+](=O)c(-c2ccc(Br)cc2)c(C)n1[O-]	none (no result: Autophagy HCS)
COc1ccc(CC(=O)n2[nH]c(=O)c3ccccc3c2=O)cc1OC	none (no result: Autophagy HCS)
COc1ccc(-c2cc(C(F)(F)F)nc(SCC(=O)NCc3cnn(C)c3C)n2)cc1OC	Mdm2 ligase inh 35
CC(=O)c1cccc(NC(=O)CC2S/C(=N/N=C/c3cccs3)NC2=O)c1 (configuration not stated)	none
C=CCn1c(SCC(=O)Nc2nnc(CC)s2)nnc1-c1ccncc1	none
COc1ccc(OC)c(CNn2c(-c3ccccc3F)nc3ccccc3c2=O)c1	Mdm2 ligase inh 42.6
Oc1cccc(Oc2ncc(C(F)(F)F)cc2Cl)c1	none
Cc1ccc(N(C(=O)c2snc(C(N)=O)c2N)C(C(=O)NCCC(C)C)c2ccco2)cc1 (configuration not stated)	Hck Nef HTS 75
Cc1n[nH]c(C)c1N1C(=O)c2cccc3c(N4CCCCCC4)ccc(c23)C1=O	Autophagy HCS active
COc1ccc2cc(/C=N/NC(=O)CN(c3ccccc3C)S(=O)(=O)c3ccccc3)c(Cl)nc2c1	Autophagy HCS active
O=C(CCC(=O)c1ccc(Br)cc1)Nc1cccc(C(F)(F)F)c1	zVAD death inh 90.9
CC(C)(C)NC(=O)C(Cc1ccccc1)NS(=O)(=O)c1cccc2nsnc12 (configuration not stated)	Autophagy HCS active
O=C(OCc1cccc(F)c1)c1ccc2c(=O)n3c(nc2c1)CCC3	none (no result: Autophagy HCS)
COC(C[C@H](O)[C@H](C)[C@@H](O)COCc1ccccc1)OC	none (no result: Autophagy HCS)
COc1ccc(C[C@H]2CN3C(=NC[C@H]3Cc3ccccc3)N2CCNC(=O)c2ccc(C)c(Br)c2)cc1	none (no result: Autophagy HCS)
Cc1ccc(-c2cc(C(F)(F)F)n3ncc(C(=O)NCc4ccco4)c3n2)cc1	none
CCC(=O)NC1=C(Cl)C(=O)C(NC(=O)CC)=C(Cl)C1=O	none (no result: Autophagy HCS)
COc1cccc(N=c2oc3cc(O)ccc3cc2C(=O)NCC2CCCO2)c1 (configuration not stated)	Hck Nef HTS 82
Cc1cc(C)c[n+](-c2nc3ccccc3nc2[N-]S(=O)(=O)c2ccc(Br)s2)c1	Autophagy HCS active
O=C(CSc1nnc(-c2ccncc2)n1Cc1ccco1)Nc1nc(-c2ccccc2)cs1	Autophagy HCS active
Cc1nc([N+](=O)[O-])c(NCCO)n1Cc1ccccc1	none
Cc1nc(-n2[nH]c3c(c2=O)CCCC3)[nH]c(=O)c1Cc1ccccc1	Autophagy HCS active
Cc1[nH]c2ccc(Cl)cc2c(=O)c1CN1CCCC1	Mdm2 ligase inh 35

High-throughput results as filed in PubChem.
